Test results published in ChEMBL document CHEMBL1127562, “N-substituted spirosuccinimide, spiropyridazine, spiroazetidine, and acetic acid aldose reductase inhibitors derived from isoquinoline-1,3-diones. 2” (J Med Chem, 1994).
One block for each compound: values may come before it. Calls of active or inactive are those of the source. The calls are words filed in the database; no cut-off is given here.

What was measured:
[1] = molecular target: Aldo-keto reductase family 1 member B1 (Bos taurus) (UniProt P16116); experiment: Inhibition of aldose reductase activity in partially purified bovine lens preparation at 4*10 e-8 M
Rattus norvegicus [2] = experiment: Tested for in vivo inhibition of galactitol accumulation in the lens of galactose-fed rats at the dose of 24.9 (mg/kg/day); NS=Not significant; assay type: functional, organism-based; details: Lens of camera-type eye
Rattus norvegicus [3] = experiment: Tested for in vivo inhibition of galactitol accumulation in the sciatic nerve of galactose-fed rats at the dose of 24.9 (mg/kg/day); NS=Not significant; assay type: functional, organism-based
How it was run: (§1)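 Rats were given a 20% galactose diet for 4 days, with the test compound administered in the diet. Sciatic nerve galactitol accumulation was measured, and activity is given as % inhibition at the stated daily dose (mg/kg/day). Values are mean ± SEM, n = 6 animals; p < 0.01 unless indicated. NS means no significant inhibition of polyol accumulation.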

[4] = molecular target: Aldo-keto reductase family 1 member B1 (Bos taurus) (UniProt P16116); experiment: Inhibition of aldose reductase activity in partially purified bovine lens preparation at 10e-5 M
How it was run: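 Partially purified bovine lens aldose reductase. Reduction of DL-glyceraldehyde substrate followed spectrophotometrically. Activity expressed as average inhibition at the tested concentrations, 1×10^-5, 1×10^-6, 1×10^-7 and 4×10^-6 M as printed; IC50 in M where given.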

Rattus norvegicus [5] = experiment: Tested for in vivo inhibition of galactitol accumulation in the lens of galactose-fed rats at the dose of 50 (mg/kg/day); assay type: functional, Lens of camera-type eye
Rattus norvegicus [6] = experiment: Tested for in vivo inhibition of galactitol accumulation in the sciatic nerve of galactose-fed rats at the dose of 50 (mg/kg/day); assay type: functional
How it was run: (§2)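 Rats fed a 20% galactose diet for 4 days, with test compound given in the diet at the stated daily dose (mg/kg/day). Read-out is inhibition of galactitol (polyol) accumulation in sciatic nerve. Values are % inhibition, mean ± SEM of six animals; p < 0.01 unless marked (some p < 0.05). NS = no significant inhibition of polyol accumulation. Tolrestat was the reference standard.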

Rattus norvegicus [7] = experiment: Tested for in vivo inhibition of galactitol accumulation in the sciatic nerve of galactose-fed rats at the dose of 47.7 (mg/kg/day); NS=Not significant; assay type: functional, organism-based; how it was run: as §1
Rattus norvegicus [8] = experiment: Tested for in vivo inhibition of galactitol accumulation in the lens of galactose-fed rats at the dose of 47.7 (mg/kg/day); NS=Not significant; assay type: functional, organism-based; details: Lens of camera-type eye
Rattus norvegicus [9] = experiment: Tested for in vivo inhibition of galactitol accumulation in the sciatic nerve of galactose-fed rats at the dose of 1.0 (mg/kg/day); NS=Not significant
Rattus norvegicus [10] = experiment: Tested for in vivo inhibition of galactitol accumulation in the lens of galactose-fed rats at the dose of 25.1 (mg/kg/day); NS=Not significant; assay type: functional, organism-based; details: Lens of camera-type eye
Rattus norvegicus [11] = experiment: Tested for in vivo inhibition of galactitol accumulation in the sciatic nerve of galactose-fed rats at the dose of 25.1 (mg/kg/day); NS=Not significant; assay type: functional, organism-based; how it was run: as §1
Rattus norvegicus [12] = experiment: Tested for in vivo inhibition of galactitol accumulation in the sciatic nerve of galactose-fed rats at the dose of 87.3 (mg/kg/day); NS=Not significant; assay type: functional, organism-based; how it was run: as §2
Rattus norvegicus [13] = experiment: Tested for in vivo inhibition of galactitol accumulation in the lens of galactose-fed rats at the dose of 87.3 (mg/kg/day); NS=Not significant; assay type: functional, organism-based; details: Lens of camera-type eye
How it was run: (§3)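 Galactosemic rats were fed 20% galactose for 4 days, with the compound mixed into the diet. […] galactitol accumulation was measured, and activity is given as % inhibition at the stated daily dose (mg/kg/day). Values are mean ± SEM of six animals; p < 0.01 unless indicated. NS means no significant inhibition of polyol accumulation.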

Rattus norvegicus [14] = experiment: Tested for in vivo inhibition of galactitol accumulation in the lens of galactose-fed rats at the dose of 55 (mg/kg/day); NS=Not significant; assay type: functional, organism-based; details: Lens of camera-type eye
Rattus norvegicus [15] = experiment: Tested for in vivo inhibition of galactitol accumulation in the sciatic nerve of galactose-fed rats at the dose of 55 (mg/kg/day); NS=Not significant; assay type: functional, organism-based; how it was run: as §2
Rattus norvegicus [16] = experiment: Tested for in vivo inhibition of galactitol accumulation in the lens of galactose-fed rats at the dose of 69.2 (mg/kg/day); NS=Not significant; assay type: functional, organism-based; details: Lens of camera-type eye; how it was run: as §3
Rattus norvegicus [17] = experiment: Tested for in vivo inhibition of galactitol accumulation in the sciatic nerve of galactose-fed rats at the dose of 69.2 (mg/kg/day); NS=Not significant; assay type: functional, organism-based; how it was run: as §2
Rattus norvegicus [18] = experiment: Tested for in vivo inhibition of galactitol accumulation in the sciatic nerve of galactose-fed rats at the dose of 1.0 (mg/kg/day); NS=Not significant; assay type: functional, organism-based; how it was run: as §1
Rattus norvegicus [19] = experiment: Tested for in vivo inhibition of galactitol accumulation in the sciatic nerve of galactose-fed rats at the dose of 25 (mg/kg/day); NS=Not significant; assay type: functional, organism-based; how it was run: as §1
Rattus norvegicus [20] = experiment: Tested for in vivo inhibition of galactitol accumulation in the lens of galactose-fed rats at the dose of 25 (mg/kg/day); NS=Not significant; assay type: functional, organism-based; details: Lens of camera-type eye
Rattus norvegicus [21] = experiment: Tested for in vivo inhibition of galactitol accumulation in the lens of galactose-fed rats at the dose of 25.2 (mg/kg/day); NS=Not significant; assay type: functional, organism-based; details: Lens of camera-type eye
Rattus norvegicus [22] = experiment: Tested for in vivo inhibition of galactitol accumulation in the sciatic nerve of galactose-fed rats at the dose of 25.2 (mg/kg/day); NS=Not significant; assay type: functional, organism-based; how it was run: as §1
Rattus norvegicus [23] = experiment: Tested for in vivo inhibition of galactitol accumulation in the sciatic nerve of galactose-fed rats at the dose of 47.2 (mg/kg/day); NS=Not significant; assay type: functional, organism-based; how it was run: as §1
Rattus norvegicus [24] = experiment: Tested for in vivo inhibition of galactitol accumulation in the lens of galactose-fed rats at the dose of 47.2 (mg/kg/day); NS=Not significant; assay type: functional, organism-based; details: Lens of camera-type eye

SMILES: CCN1C(=O)CC2(C1=O)C(=O)N(Cc1nc3cc(C(F)(F)F)ccc3s1)C(=O)c1ccc(F)cc12 (centres undefined)
inhibition [4]: inactive

SMILES: CCCN1C(=O)CC2(C1=O)C(=O)N(Cc1ccc(Br)cc1F)C(=O)c1ccc(F)cc12 (centres undefined)
inhibition [4]: inactive | inhibition (Rattus norvegicus [9]): inactive

SMILES: COC(=O)NC(=O)CC1C(=O)N(C)C(=O)c2cc(Br)c(OC)cc21 (centres undefined)
inhibition [4]: 29%

SMILES: CN1C(=O)CC2(C1=O)C(=O)N(Cc1ccc(C(F)(F)F)cc1)C(=O)c1ccccc12 (centres undefined)
inhibition [4]: inactive | inhibition (Rattus norvegicus [11]): inactive

SMILES: CCN1C(=O)c2ccccc2C(CC(=O)NC(=O)OC)C1=O (centres undefined)
inhibition [4]: inactive | inhibition (Rattus norvegicus [12]): inactive | inhibition (Rattus norvegicus [13]): inactive

SMILES: O=C1CC2(N1)C(=O)N(Cc1ccc(Br)cc1F)C(=O)c1ccccc12 (centres undefined)
inhibition (Rattus norvegicus [14]): inactive | inhibition (Rattus norvegicus [15]): inactive

SMILES: O=C(O)CN1C(=O)c2ccccc2C(Cc2ccc(Br)cc2F)C1=O (centres undefined)
inhibition (Rattus norvegicus [14]): inactive | inhibition (Rattus norvegicus [15]): inactive

SMILES: NC(=O)CC1C(=O)N(Cc2ccc(Br)cc2F)C(=O)c2ccc(F)cc21 (centres undefined)
inhibition [4]: 88% | inhibition (Rattus norvegicus [19]): inactive | inhibition (Rattus norvegicus [20]): inactive

SMILES: COC(=O)NC(=O)CC1C(=O)N(C)C(=O)c2cc(OC)ccc21 (centres undefined)
inhibition [4]: 72% | inhibition (Rattus norvegicus [21]): inactive | inhibition (Rattus norvegicus [22]): inactive

More lines, main results first:

inhibition [1]: 32%
SMILES: O=C1Cc2c(n(Cc3ccc(Br)cc3F)c(=O)c3ccccc23)O1
inhibition (Rattus norvegicus [2]): inactive | inhibition (Rattus norvegicus [3]): inactive

inhibition [4]: inactive
SMILES: O=C1c2ccccc2C2(CC(=O)N(N=C3CCOCC3)C2=O)C(=O)N1Cc1nc2cc(C(F)(F)F)ccc2s1 (centres undefined)
Inhibition (Rattus norvegicus [5]): 41% | Inhibition (Rattus norvegicus [6]): 94%

inhibition [4]: 90%
SMILES: COC(=O)NC(=O)CC1C(=O)N(C)C(=O)c2cc(Cl)c(Cl)cc21 (centres undefined)
inhibition (Rattus norvegicus [7]): inactive | inhibition (Rattus norvegicus [8]): inactive

inhibition [4]: inactive
SMILES: NN1C(=O)CC2(C1=O)C(=O)N(Cc1nc3cc(C(F)(F)F)ccc3s1)C(=O)c1ccccc12 (centres undefined)
Inhibition (Rattus norvegicus [5]): 61% | Inhibition (Rattus norvegicus [6]): 96%

inhibition [4]: 80%
SMILES: CCNC(=O)CC1C(=O)N(Cc2ccc(Br)cc2F)C(=O)c2ccc(F)cc21 (centres undefined)
inhibition (Rattus norvegicus [10]): inactive | inhibition (Rattus norvegicus [11]): inactive

inhibition [4]: 67%
SMILES: COC(=O)NC(=O)CC1C(=O)N(C)C(=O)c2ccc([N+](=O)[O-])cc21 (centres undefined)
inhibition (Rattus norvegicus [7]): inactive | inhibition (Rattus norvegicus [8]): inactive

inhibition [1]: 42%
SMILES: O=C(O)CC1C(=O)N(Cc2ccc(Br)cc2F)C(=O)c2cc(F)ccc21 (centres undefined)

inhibition [4]: inactive
SMILES: CN1C(=O)c2ccccc2C(CC(N)=O)C1=O (centres undefined)
inhibition (Rattus norvegicus [16]): inactive | inhibition (Rattus norvegicus [17]): inactive

inhibition [4]: inactive
SMILES: CCCCN1C(=O)CC2(C1=O)C(=O)N(Cc1ccc(Br)cc1F)C(=O)c1ccccc12 (centres undefined)
inhibition (Rattus norvegicus [18]): inactive

inhibition [4]: inactive
SMILES: O=C1c2ccccc2C2(CC(=O)N(N=C3CCCC3)C2=O)C(=O)N1Cc1nc2cc(C(F)(F)F)ccc2s1 (centres undefined)
Inhibition (Rattus norvegicus [5]): 28% | Inhibition (Rattus norvegicus [6]): 92%

inhibition [4]: 53%
SMILES: COC(=O)NC(=O)CC1C(=O)N(C)C(=O)c2ccc(OC)cc21 (centres undefined)
inhibition (Rattus norvegicus [23]): inactive | inhibition (Rattus norvegicus [24]): inactive
